Here are results for one molecule from ChEMBL document CHEMBL1131235, “(R)-(+)-2-[[[3-(Morpholinomethyl)-2H-chromen-8-yl]oxy]methyl] morpholine methanesulfonate: a new selective rat 5-hydroxytryptamine1B receptor antagonist” (J Med Chem, 1998).

Values joined by “and” are separate entries in the source; they are usually repeats but may differ in a detail not shown here. Equal values may be shown once.

Experiment [1] can be described thus: Antagonism of the induced potentiation of K+ stimulated [3H]5-HT release from brain slices with 5-HT (100 nM) at a concentration of 1000 nM. The experiment is classed as functional, Rattus norvegicus. The procedure, abridged:
(§1)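 Rat occipital cortex slices (0.3 × 0.3 mm) were preloaded with [3H]-5-HT and superfused at 0.4 mL/min with oxygenated Krebs-Henseleit buffer, pH 7.4, containing 2.5 μM citalopram. After a 50 min wash, 4-min fractions were collected. 25 mM KCl was applied for 4 min at 62 min and again at 98 min. Test compound and 5-HT were given together in the same solution for 72 min. Fraction and slice radioactivity were counted by liquid scintillation. S2/S1 was expressed as % of control; Dunnett's t-test after ANOVA.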

Experiment [2] has as its target 5-hydroxytryptamine receptor 6 (Rattus norvegicus, UniProt P31388). Briefly: Binding affinity against 5-hydroxytryptamine 6 receptor from CHO cell membranes using [3H]5-HT as the radioligand. The procedure, abridged: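 Binding by the Johansson et al. method. 5-HT2A used [3H]ketanserin and 5-HT2C used [3H]mesulergine, both on rat cortex. 5-HT6 and 5-HT7 used [3H]-5-HT on CHO cell membranes expressing the rat receptors.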

The nature of experiment [3]: Effect on 5-HIAA/5-HT turnover in Frontal cortex of rat brain, expressed as percent of control. The class given is functional. The procedure, abridged:
(§2)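 Rats received compound 20 mg/kg sc or saline 30 min before NSD 1015 (3-hydroxybenzylhydrazine dihydrochloride), 100 mg/kg sc. They were killed 30 min later. Hypothalamus, hippocampus, frontal cortex and striatum were dissected, frozen on dry ice and stored at -70 °C. 5-HTP, 5-HT and 5-HIAA were measured by HPLC and expressed as % of saline control.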

Experiment [4] relates to Rattus norvegicus. Briefly: Effect on the wet dog shake response(WDS) in rats after 9 determinations at a dose of 3mg/kg, sc pretreated with 200 mg/kg ip of pCPA. The class given is functional. The settings on record: route subcutaneous. The procedure, abridged: (§3)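 Rats were pretreated with pCPA 200 mg/kg ip or saline at 72 and 48 h before compound, 3 mg/kg sc. Wet dog shakes (whole-body and head shakes) were counted from 5 to 65 min after injection. Groups of 8-10 rats were compared with saline-treated rats (n = 30), Dunnett's t-test after ANOVA.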

Experiment [5] is described as follows: Potentiation of K+ stimulated release of [3H]-5-HT from brain slices at a concentration of 10 nM. (activity expressed as ratio of S2 (second stimulation)/S1(first stimulation)). The experiment is classed as functional, Rattus norvegicus. The procedure, abridged: (§4)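 Rat occipital cortex slices (0.3 × 0.3 mm) preloaded with [3H]-5-HT, superfused at 0.4 mL/min with oxygenated Krebs-Henseleit pH 7.4 containing 2.5 μM citalopram. Two 4-min 25 mM KCl pulses at 62 and 98 min, compound present for 72 min spanning S2. Fractional release counted by liquid scintillation. S2/S1 ratio reported, also as % of control; n=3–8.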

Experiment [6] has as its system Rattus norvegicus. Nature of the experiment: Effect on the wet dog shake response(WDS) in rats after 10 determinations at a dose of 3 mg/kg, sc pretreated with saline. The experiment is classed as functional. The settings on record: route subcutaneous. The essentials: as §3
Experiment [7] is filed under the species Rattus norvegicus. Nature of the experiment: Effect on 5-HTP turnover in Hippocampus of rat brain, expressed as percent of control. The class given is functional. The procedure, abridged: as §2
Experiment [8] can be described thus: Potentiation of K+ stimulated release of [3H]5-HT from brain slices at a concentration of 1000 nM. (activity expressed as ratio of S2 (second stimulation)/S1(first stimulation)). The class given is functional, Rattus norvegicus. The procedure, abridged: as §4
Experiment [9] concerns the target Muscarinic acetylcholine receptor M3 (Rattus norvegicus, UniProt P08483). Nature of the experiment: Binding affinity against Muscarinic acetylcholine receptor using [3H]QNB as the radioligand.
Experiment [10] in a line: Potentiation of K+ stimulated release of [3H]5-HT from brain slices at a concentration of 0 nM. (activity expressed as ratio of S2 (second stimulation)/S1(first stimulation)). The experiment is classed as functional, Rattus norvegicus.
A short description of experiment [11]: Antagonism of the induced potentiation of K+ stimulated [3H]5-HT release from brain slices with 5-HT (1000 nM) at a concentration of 1000nM, expressed as percent of control. On the set-up: scale not given: the % may be the effect or the level left. The class given is functional, Rattus norvegicus. The procedure, abridged: (§5)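 Superfused rat occipital cortex slices (0.3 × 0.3 mm) preloaded with [3H]-5-HT; Krebs-Henseleit pH 7.4 with 2.5 μM citalopram, 0.4 mL/min. Two 4-min 25 mM KCl pulses (62 and 98 min). Compound and 5-HT were given in the same solution. Fractions and slices were counted by scintillation. S2/S1 is expressed as % of control.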

Experiment [12] is filed under the species Rattus norvegicus. Briefly: Percent control of the stimulation ratio S2 (second stimulation)/S1(first stimulation) at a concentration of 100 nM. (P<0.05). The experiment is classed as functional.
Experiment [13] is described as follows: Antagonism of the induced potentiation of K+ stimulated [3H]5-HT release from brain slices with 5-HT (1000 nM) at a concentration of 1000 nM. The class given is functional, Rattus norvegicus. The essentials:
as §1

Experiment [14] is described as follows: Antagonism of the induced potentiation of K+ stimulated [3H]-5-HT release from brain slices with 5-HT (100 nM) at a concentration of 1000 nM, expressed as percent of control. The experiment is classed as functional, Rattus norvegicus. On the set-up: scale not given: the % may be the effect or the level left. The essentials: as §5
A short description of experiment [15]: Potentiation of K+ stimulated release of [3H]5-HT from brain slices at a concentration of 100 nM. (activity expressed as ratio of S2 (second stimulation)/S1(first stimulation)). The experiment is classed as functional, Rattus norvegicus. The procedure, abridged: as §4
The species entered for experiment [16] is Rattus norvegicus. Nature of the experiment: Percent control of the stimulation ratio S2 (second stimulation)/S1(first stimulation) at a concentration of 10 nM. (P>0.05). The class given is functional.
Experiment [17] can be described thus: Effect on 5-HTP turnover in Frontal cortex of rat brain, expressed as percent of control. The experiment is classed as functional. The procedure, abridged:
as §2

Sequence of Muscarinic acetylcholine receptor M3 (P08483 whole entry): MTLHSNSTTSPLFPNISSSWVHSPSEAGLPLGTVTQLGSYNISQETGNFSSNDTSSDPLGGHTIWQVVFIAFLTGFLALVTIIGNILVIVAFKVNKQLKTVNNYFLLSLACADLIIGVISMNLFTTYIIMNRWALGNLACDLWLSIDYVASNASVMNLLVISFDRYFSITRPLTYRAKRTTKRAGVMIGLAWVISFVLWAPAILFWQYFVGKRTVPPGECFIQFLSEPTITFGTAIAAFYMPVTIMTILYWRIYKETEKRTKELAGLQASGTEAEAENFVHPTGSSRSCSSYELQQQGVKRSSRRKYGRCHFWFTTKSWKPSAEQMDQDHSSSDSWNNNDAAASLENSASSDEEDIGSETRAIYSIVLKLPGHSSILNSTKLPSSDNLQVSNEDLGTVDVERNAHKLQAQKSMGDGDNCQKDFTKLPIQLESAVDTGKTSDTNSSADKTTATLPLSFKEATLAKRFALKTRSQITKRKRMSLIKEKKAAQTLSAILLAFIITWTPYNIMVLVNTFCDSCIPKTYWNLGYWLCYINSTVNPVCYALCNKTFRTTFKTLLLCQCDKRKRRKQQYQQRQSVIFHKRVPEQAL
Sequence of 5-hydroxytryptamine receptor 6 (P31388 whole entry): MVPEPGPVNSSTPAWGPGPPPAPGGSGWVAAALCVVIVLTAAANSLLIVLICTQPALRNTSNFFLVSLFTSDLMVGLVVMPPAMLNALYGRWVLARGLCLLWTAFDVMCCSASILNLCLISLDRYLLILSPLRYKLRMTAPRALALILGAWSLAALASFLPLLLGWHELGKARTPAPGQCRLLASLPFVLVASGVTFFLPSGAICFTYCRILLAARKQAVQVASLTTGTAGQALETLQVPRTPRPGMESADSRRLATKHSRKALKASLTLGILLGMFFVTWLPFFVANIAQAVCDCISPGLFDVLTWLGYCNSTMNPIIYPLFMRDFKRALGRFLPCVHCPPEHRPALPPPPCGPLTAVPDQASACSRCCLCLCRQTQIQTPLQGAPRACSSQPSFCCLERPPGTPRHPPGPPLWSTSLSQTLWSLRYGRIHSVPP

By Ki is commonly meant the equilibrium dissociation constant of an inhibitor or competing ligand from its target. `C1=C(CN2CCOCC2)COc2c1cccc2OC[C@H]1CNCCO1.CS(=O)(=O)O`: the Ratio of stimulation in experiment [1] is 1.28 and 1.39; in [13], 1.12 and 0.8. In addition, the results for the Ki in [2] and in experiment [9] were more than 3000 nM and more than 1000 nM, respectively. The Activity in [3] is 161%; in experiment [7] it was 148%; in [11], 149% and 107%; in experiment [14], 149% and 161%; in [17], 142%. The “No. of WDS/60 min” value in experiment [4] is 9.2; in experiment [6], 17. Also, the Potentiation in experiment [5] is recorded as 1.11; in experiment [8], 1.44; in [10] it was 0.99; in experiment [15], 1.23. The Control in experiment [12] was determined as 131%; in [16], 115%.
